IMP-1 inh – blocks Pseudomonas aeruginosa IMP-1 metallo-beta-lactamase. 290,000 tested, 0.45% active. purified IMP-1, nitrocefin hydrolysis, epi-absorbance fluorescence. inhibition, % at 5.6 µM;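 active = inhibition above the mean plus 3 SD of all compounds in the same screening run, cut at about 4.5% in these data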
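System: purified recombinant IMP-1 beta-lactamase. Medium: Zinc- and detergent-supplemented HEPES buffer, pH 7.1. Compound: one 5.6 µM dose […]. Schedule: 15 min preincubation plus 25 min reaction at 25 °C. Technique: Epi-absorbance fluorescence, 480 nm excitation, 530 nm emission.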
Jurkat NFkB inh – lowers PMA/ionomycin-induced NF-kB signal in Jurkat cells. 330,000 tested, 0.53% active. inhibition, % at 4 µM. PMA/ionomycin-induced NF-kB luciferase reporter, luminescence; in the data active = inhibition above about 50%
VIM-2 inh – blocks Pseudomonas aeruginosa VIM-2 metallo-beta-lactamase | purified VIM-2, nitrocefin hydrolysis, epi-absorbance fluorescence | inhibition, % at 5.6 µM | 290,000 tested, 0.89% active;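 active = inhibition above the mean of all tested compounds plus 3 SD, cutoff set per screening run, cut at about 7.5% in these data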;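 also: red hydrolysis product quenches plate fluorescence so inhibitors raise well fluorescence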
aSyn UTR inh – MLPCN primary screen, SNCA 5' untranslated region; alpha-synuclein 5'UTR reporter, inhibitor activity; inhibition, % (tested at 7.5 µM); 300,000 tested, 0.82% active; AID 1813; in the data active = inhibition above about 60%;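 also: H4 neuroglioblastoma cells stably carrying SNCA 5'UTR luciferase fusion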
Mdm2 MdmX PPI – inhibitors of human Mdm2/MdmX interaction; 330,000 tested, 3% active; AID 485346; O15151+Q00987; inhibition, % at 8 µM; SaOS-2 split-luciferase Mdm2/MdmX complementation, luminescence;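 active = inhibition of at least 50% at 8 µM in the primary screen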
Target sequence (O15151 whole entry, looked up): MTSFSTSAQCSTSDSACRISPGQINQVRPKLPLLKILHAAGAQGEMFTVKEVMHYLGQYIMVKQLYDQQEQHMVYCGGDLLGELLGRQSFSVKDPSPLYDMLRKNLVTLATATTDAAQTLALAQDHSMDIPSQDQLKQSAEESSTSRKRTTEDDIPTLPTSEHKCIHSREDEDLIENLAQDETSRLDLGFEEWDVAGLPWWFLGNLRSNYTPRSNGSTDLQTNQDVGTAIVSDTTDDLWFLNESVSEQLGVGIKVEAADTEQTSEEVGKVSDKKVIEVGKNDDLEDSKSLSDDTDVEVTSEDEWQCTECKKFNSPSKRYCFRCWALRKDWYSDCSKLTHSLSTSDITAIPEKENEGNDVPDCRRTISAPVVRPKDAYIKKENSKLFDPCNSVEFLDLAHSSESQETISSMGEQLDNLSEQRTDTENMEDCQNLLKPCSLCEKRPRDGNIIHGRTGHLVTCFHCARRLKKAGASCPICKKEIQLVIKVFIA
Target sequence (Q00987 whole entry, looked up): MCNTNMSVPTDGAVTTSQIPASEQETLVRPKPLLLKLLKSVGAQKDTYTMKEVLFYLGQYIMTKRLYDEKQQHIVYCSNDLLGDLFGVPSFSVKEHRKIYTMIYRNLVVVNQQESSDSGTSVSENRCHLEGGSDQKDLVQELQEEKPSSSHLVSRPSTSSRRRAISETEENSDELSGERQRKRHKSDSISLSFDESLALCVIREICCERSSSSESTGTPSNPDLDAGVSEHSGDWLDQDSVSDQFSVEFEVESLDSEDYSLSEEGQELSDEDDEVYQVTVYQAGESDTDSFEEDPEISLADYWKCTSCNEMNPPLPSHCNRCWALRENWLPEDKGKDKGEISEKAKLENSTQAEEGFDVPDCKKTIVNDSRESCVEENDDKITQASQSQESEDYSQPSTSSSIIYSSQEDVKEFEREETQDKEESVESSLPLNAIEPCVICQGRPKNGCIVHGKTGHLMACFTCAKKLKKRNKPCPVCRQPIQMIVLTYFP
697 NFkB inh – inhibitors of the PMA/ionomycin-induced NF-kB reporter in 697 B cells; 697 B-cell NF-kB luciferase reporter, 16 h; inhibition, % at 4 µM; 330,000 tested, 0.33% active; in the data active = inhibition above about 35%
Mdm2-MdmX conf – human Mdm2/MdmX binding inhibition, confirmed | shares compounds with Mdm2 MdmX PPI | luminescent assay | inhibition, % at 8 µM | 10,000 tested, 55% active | AID 489028; in the data active = inhibition above about 40%
FLuc counter – counter-screen for Mdm2/MdmX inhibitors: full-length luciferase; shares compounds with Mdm2 MdmX PPI; SaOS-2 full-length luciferase counterscreen, luminescence; inhibition, % at 8 µM; 6,200 tested, 77% active;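 active = mean inhibition at 8 µM reaching about 37%, which flags the compound as non-specific, limit read from the data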;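 also: p53-null SaOS-2 cells with luciferase driven by a doxycycline-inducible promoter; compound on cells about two nights before reading with doxycycline added after day one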
Of the large screens only hits and unclear results are named; the others gave an inactive call (follow-up assays come after a bar, where shown). Hits are enriched below; roughly 4.7% of the tested compounds scored in any of these assays.

O=C(Nc1cccc(-c2ccc(N3CCCCC3)nn2)c1)C(F)(F)F	aSyn UTR inh 96, Mdm2 MdmX PPI 60 | Mdm2-MdmX conf 45 | FLuc counter 74
N#Cc1ccccc1S(=O)(=O)N1CCN(c2nc(-c3cccnc3)nc3ccccc23)CC1	Mdm2 MdmX PPI 54 (no result: IMP-1 inh, VIM-2 inh, aSyn UTR inh) | Mdm2-MdmX conf 47 | FLuc counter 76
COc1ccc(C(=O)NCCN2CCCC2)cc1	none
COc1ccc(C(=O)CC(=O)c2ccc(F)cc2)cc1	none (no result: IMP-1 inh, VIM-2 inh)
COc1cc(/C=C2\N=C(c3ccccc3)NNC2=O)cc(OC)c1OC	Mdm2 MdmX PPI 61.0 | Mdm2-MdmX conf 53.6 | FLuc counter 63.5
Cc1onc(-c2c(Cl)cccc2Cl)c1C(=O)Nc1nccs1	none
Cc1nc(C2COc3ccccc3O2)sc1C(=O)O (configuration not stated)	none
N#CC1=C(N)C2=C(N3CCCCC3)CCCC2C1(C#N)C#N (configuration not stated)	none
CCN1CCN(c2cc(C(C)(C)C)nc3c(-c4ccccc4)c(C)nn23)CC1	Mdm2 MdmX PPI 54 | Mdm2-MdmX conf 53 | FLuc counter 67
Cn1nc(C(F)(F)F)c(C#N)c1N1CCN(c2ccc(F)cc2)CC1	Mdm2 MdmX PPI 56 | Mdm2-MdmX conf inactive
N#Cc1ccccc1S(=O)(=O)N1CCN(CC(=O)Nc2ccccc2C(=O)NC2CC2)CC1	none (no result: IMP-1 inh, VIM-2 inh, aSyn UTR inh)
Cc1cc(C)c(S(=O)(=O)N2CCCCC2CCNC(=O)C(=O)NCc2ccco2)c(C)c1 (configuration not stated)	none (no result: IMP-1 inh, VIM-2 inh)
O=C(NCC(c1ccco1)N1CCc2ccccc21)c1ccccc1F (configuration not stated)	none (no result: IMP-1 inh, VIM-2 inh)
O=[N+]([O-])c1ccc(Sc2cccc3cccnc23)c([N+](=O)[O-])c1	Mdm2 MdmX PPI 93 | Mdm2-MdmX conf 86 | FLuc counter 57
COc1ccc(NC(=O)CSc2ncnc3c2sc2ccccc23)c(OC)c1	Mdm2 MdmX PPI 88 | Mdm2-MdmX conf inactive
CCNc1nc(NC(C)C)nc(Oc2ccc(OCCOc3ccc(C)cc3)nn2)n1	Mdm2 MdmX PPI 51.9 | Mdm2-MdmX conf inactive
Cc1nn(CC(=O)NCCCN2CCN(C)CC2)c(=O)c2cc(-c3ccccc3)nn12	none
CCOC(=O)c1cccc(NC(=O)c2ccc(NC(=O)c3ccco3)cc2)c1	Mdm2 MdmX PPI 73 | Mdm2-MdmX conf inactive
CCC(C(=O)O/N=C(\N)c1ccc(Cl)cc1)c1ccccc1 (configuration not stated)	Mdm2 MdmX PPI 64.1 | Mdm2-MdmX conf inactive
CCCn1c(Cc2ccccc2)nnc1SC(C)C(=O)NC1CC1 (configuration not stated)	none (no result: IMP-1 inh, VIM-2 inh, aSyn UTR inh)
CC(C)(C)CC(=O)Nc1ccc(S(=O)(=O)NC2=NCCCCC2)cc1	none (no result: IMP-1 inh, VIM-2 inh, aSyn UTR inh)
Cc1c(C(=O)Nc2nonc2-c2ccc(F)cc2)oc2ccc(F)cc12	aSyn UTR inh inconclusive, Mdm2 MdmX PPI 86 | Mdm2-MdmX conf 76 | FLuc counter 52
Cc1[nH]nc2nc(SCC(=O)NCC3CCCO3)n(-c3ccc(Br)cc3)c(=N)c12 (configuration not stated)	none
COC(=O)[C@@H]1C[C@]2(OC(=O)c3ccccc3)C=CC(=O)C[C@@H]2N1C(=O)OCc1ccccc1	Mdm2 MdmX PPI 94.1 | Mdm2-MdmX conf 62.0 | FLuc counter inactive
O=C1C(Cl)=C(Nc2ccc(O)cc2)C(=O)c2ccccc21	Mdm2 MdmX PPI 100 | Mdm2-MdmX conf 100 | FLuc counter 51
CC(=O)c1ccc(N2CCN(C(=O)/C=C/c3ccc4ccccc4n3)CC2)cc1	Mdm2 MdmX PPI 68.6 | Mdm2-MdmX conf 51.9 | FLuc counter 66.3
CC(=O)NC(c1ccc(C)cc1)c1cc([N+](=O)[O-])c2cccnc2c1O (configuration not stated)	Mdm2 MdmX PPI 68 | Mdm2-MdmX conf 68 | FLuc counter inactive
CC(=O)c1ccc(NC(=O)CN2C(=O)NC(C)(C3CCCCC3)C2=O)cc1 (configuration not stated)	none (no result: IMP-1 inh, VIM-2 inh, aSyn UTR inh)
COc1ccc(C2NC(=O)NC3=C2CCc2ccccc23)cc1 (configuration not stated)	Mdm2 MdmX PPI 55 | Mdm2-MdmX conf 46 | FLuc counter 83
CCc1sc2nc(SCC(=O)Nc3cc(C)on3)n(-c3cccc(OC)c3)c(=O)c2c1C	Mdm2 MdmX PPI 92 | Mdm2-MdmX conf 66 | FLuc counter 77
Cc1ccnc(NC(=O)C(C)N2C(=O)c3ccccc3S2(=O)=O)c1 (configuration not stated)	none (no result: IMP-1 inh, VIM-2 inh)
Cc1ccc(Cl)cc1NC1=C/C(=N\S(=O)(=O)c2cccs2)c2ccccc2C1=O	Mdm2 MdmX PPI 81 | Mdm2-MdmX conf 100 | FLuc counter 52
Cc1ccc(C)c2[nH]c(=O)c(CN(CCCN(C)C)C(=O)NCc3ccccc3)cc12	none (no result: IMP-1 inh, VIM-2 inh)
C=CCc1cccc([C@@H]2[C@@H](C)CC[C@H]3C(=O)N4[C@@H](c5cc(OC)c(OC)c(OC)c5)c5[nH]c6ccccc6c5C[C@H]4C(=O)N23)c1	Mdm2 MdmX PPI 71 | Mdm2-MdmX conf 63 | FLuc counter 60
Cc1nn2c(N3CCOCC3)cc(C(C)(C)C)nc2c1-c1ccccc1	none
Cc1ccc(-c2[nH][nH]c(=O)c(=O)c2N=Nc2ccccc2)cc1	Mdm2 MdmX PPI 61 | Mdm2-MdmX conf inactive
O=C(CSc1cccc2cccnc12)OCC(=O)c1ccccc1	none
N#Cc1cc2cc3c(cc2nc1SCC(=O)N1CCOCC1)OCCO3	aSyn UTR inh 110, Mdm2 MdmX PPI 84 | Mdm2-MdmX conf 88 | FLuc counter 81
O=C(NC1c2ccccc2-c2ccccc21)N1CCOCC1	Mdm2 MdmX PPI 50 | Mdm2-MdmX conf inactive
CCOC(=O)C1=C(O)/C(=C/c2cn(CC(=O)NCC3CCCO3)c3ccccc23)SC1=Nc1ccc(C)cc1 (configuration not stated)	Mdm2 MdmX PPI 99 (no result: aSyn UTR inh) | Mdm2-MdmX conf 92 | FLuc counter 47
Cc1ccc(S(=O)(=O)N2CCN(C(=O)c3cc(-c4cccs4)nn3-c3ccccc3)CC2)cc1	Mdm2 MdmX PPI 67 (no result: IMP-1 inh, VIM-2 inh) | Mdm2-MdmX conf 41 | FLuc counter 88
Cc1cc(C)cc(-c2nnc(SCC(=O)c3c(N)n(C4CC4)c(=O)[nH]c3=O)o2)c1	Mdm2 MdmX PPI 54.4 (no result: IMP-1 inh, VIM-2 inh, aSyn UTR inh) | Mdm2-MdmX conf inactive
Cc1cccc(N2CCN(C(=O)c3ccc(Cl)c(S(=O)(=O)NCc4ccco4)c3)CC2)c1C	Mdm2 MdmX PPI 70 | Mdm2-MdmX conf 74 | FLuc counter 42
CCOC(=O)c1cnc2ccc(OCC)cc2c1NCc1cccnc1	none
O=C(Nc1nnc(-c2ccc3c(c2)CCCC3)o1)c1ccc(Cl)cc1Cl	Mdm2 MdmX PPI 51 | Mdm2-MdmX conf inactive
O=[N+]([O-])c1cccc(-c2cc(-c3cc(Br)ccc3O)[nH]n2)c1	Mdm2 MdmX PPI 93 | Mdm2-MdmX conf 80 | FLuc counter 59
COc1ccc(N(CC(=O)NC2CCCCCC2)S(=O)(=O)c2ccc(C)cc2)cc1OC	none

High-throughput results (PubChem BioAssay)
